# Test results: ChEMBL document CHEMBL1154032, “Substituted pyrimidines as cannabinoid CB1 receptor ligands” (Bioorg Med Chem Lett, 2009)
# Target: Cannabinoid receptor 1 (Rattus norvegicus, UniProt P20272)
# Experiment: Displacement of [3H]CP-55940 from cannabinoid CB1 receptor in Sprague-Dawley rat cerebellar membrane by liquid scintillation spectrometry
# Set-up: species or system Cerebellum
# Procedure, shortened: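 About 10 µg membrane incubated with 3 nM [3H]CP55,940, graded ligand concentrations, TME with 0.5% fatty-acid-free BSA, 1 h at 30 °C. PEI-soaked GF/B filtration, five ice-cold washes. IC50 by nonlinear regression, triplicate.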
# Chain of Cannabinoid receptor 1 (P20272 whole entry): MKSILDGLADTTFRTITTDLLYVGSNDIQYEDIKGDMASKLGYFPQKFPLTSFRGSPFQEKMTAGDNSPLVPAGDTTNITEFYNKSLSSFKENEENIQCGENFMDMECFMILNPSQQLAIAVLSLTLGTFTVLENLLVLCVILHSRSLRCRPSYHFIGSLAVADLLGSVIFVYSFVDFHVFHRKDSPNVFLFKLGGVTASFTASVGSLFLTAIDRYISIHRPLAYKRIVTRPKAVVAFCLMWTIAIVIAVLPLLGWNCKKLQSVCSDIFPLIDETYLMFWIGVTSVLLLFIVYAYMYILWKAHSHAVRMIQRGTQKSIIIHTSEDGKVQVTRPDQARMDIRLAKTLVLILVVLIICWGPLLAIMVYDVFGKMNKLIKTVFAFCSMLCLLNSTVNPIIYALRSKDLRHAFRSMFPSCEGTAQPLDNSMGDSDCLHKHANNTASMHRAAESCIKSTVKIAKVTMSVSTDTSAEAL
row,Structure (SMILES),IC50 [nM]
1,C[C@H](Nc1cc(NC2CCCC2)ncn1)[C@@H](Cc1ccc(Cl)cc1)c1cccc(Br)c1,24.7
2,Cc1nc(NC2CCCCCC2)cc(N[C@@H](C)[C@@H](Cc2ccc(Cl)cc2)c2cccc(Br)c2)n1,66.5
3,C[C@H](Nc1cc(NC2CCCCCC2)nc(C(F)(F)F)n1)[C@@H](Cc1ccc(Cl)cc1)c1cccc(Br)c1,38.9
4,C[C@H](Nc1cc(Nc2ccc(F)cc2)ncn1)[C@@H](Cc1ccc(Cl)cc1)c1cccc(Br)c1,97.8
5,C[C@H](Nc1cc(N2CCCCC2)ncn1)[C@@H](Cc1ccc(Cl)cc1)c1cccc(Br)c1,21
6,C[C@H](Nc1cc(C2CCCCC2)ncn1)[C@@H](Cc1ccc(Cl)cc1)c1cccc(Br)c1,63.1
7,C[C@H](Nc1cc(C2CCCC2)ncn1)[C@@H](Cc1ccc(Cl)cc1)c1cccc(Br)c1,39.8
8,CCCCCOc1cc(N[C@@H](C)[C@@H](Cc2ccc(Cl)cc2)c2cccc(Br)c2)ncn1,203
9,CCCCCNc1cc(N[C@@H](C)[C@@H](Cc2ccc(Cl)cc2)c2cccc(Br)c2)ncn1,195
10,CCCCC(CC)CNc1cc(N[C@@H](C)[C@@H](Cc2ccc(Cl)cc2)c2cccc(Br)c2)ncn1 (some centres not stated),103
11,Cc1nc(NC2CCCC2)cc(N[C@@H](C)[C@@H](Cc2ccc(Cl)cc2)c2cccc(Br)c2)n1,98.6
12,CC(C)CNc1cc(N[C@@H](C)[C@@H](Cc2ccc(Cl)cc2)c2cccc(Br)c2)ncn1,155
13,C[C@H](Nc1cc(NCC2CCCO2)ncn1)[C@@H](Cc1ccc(Cl)cc1)c1cccc(Br)c1 (some centres not stated),115
14,CCCCNc1cc(N[C@@H](C)[C@@H](Cc2ccc(Cl)cc2)c2cccc(Br)c2)nc(C(F)(F)F)n1,43.5
15,C[C@H](Nc1cc(NC2CCCCC2)ncn1)[C@@H](Cc1ccc(Cl)cc1)c1cccc(Br)c1,27.6
16,C[C@H](Nc1cc(NC2CCCCCC2)ncn1)[C@@H](Cc1ccc(Cl)cc1)c1cccc(Br)c1,45.3
17,C[C@H](Nc1cc(NCC2CCCCC2)ncn1)[C@@H](Cc1ccc(Cl)cc1)c1cccc(Br)c1,70.5
18,CCN(C)c1cc(N[C@@H](C)[C@@H](Cc2ccc(Cl)cc2)c2cccc(Br)c2)ncn1,106
19,C[C@H](Nc1cc(Nc2ccccc2)ncn1)[C@@H](Cc1ccc(Cl)cc1)c1cccc(Br)c1,67.4

row,Structure (SMILES),IC50 [nM]
1,CC1CC(C)CN(c2cc(N[C@@H](C)[C@@H](Cc3ccc(Cl)cc3)c3cccc(Br)c3)ncn2)C1 (some centres not stated),283
2,CCCCNc1cc(N[C@@H](C)[C@@H](Cc2ccc(Cl)cc2)c2cccc(Br)c2)ncn1,16.3
3,CCCCCCOc1cc(N[C@@H](C)[C@@H](Cc2ccc(Cl)cc2)c2cccc(Br)c2)ncn1,135
4,CC[C@H](Nc1cc(NC2CCCC2)ncn1)[C@@H](Cc1ccc(Cl)cc1)c1cccc(Br)c1,63.2
5,CC[C@H](Nc1cc(NC2CCCCC2)ncn1)[C@@H](Cc1ccc(Cl)cc1)c1cccc(Br)c1,569
6,COc1cc(N[C@@H](C)[C@@H](Cc2ccc(Cl)cc2)c2cccc(Br)c2)ncn1,136
7,CCCCCNc1cc(N[C@@H](C)[C@@H](Cc2ccc(Cl)cc2)c2cccc(Br)c2)nc(C(F)(F)F)n1,59.3
8,C[C@H](Nc1cc(NC2CCCCC2)nc(C(F)(F)F)n1)[C@@H](Cc1ccc(Cl)cc1)c1cccc(Br)c1,22.4
9,CSc1nc(NC2CCCCC2)cc(N[C@@H](C)[C@@H](Cc2ccc(Cl)cc2)c2cccc(Br)c2)n1,57.3
10,C[C@H](Nc1cc(N2CCCCC2)nc(C(F)(F)F)n1)[C@@H](Cc1ccc(Cl)cc1)c1cccc(Br)c1,196
11,CCCCNc1cc(N[C@@H](C)[C@@H](Cc2ccc(Cl)cc2)c2cccc(Br)c2)nc(C)n1,82
12,CC1CCN(c2cc(N[C@@H](C)[C@@H](Cc3ccc(Cl)cc3)c3cccc(Br)c3)ncn2)CC1,76.5
13,C[C@H](Nc1cc(NCc2ccccn2)ncn1)[C@@H](Cc1ccc(Cl)cc1)c1cccc(Br)c1,264
14,CCCCNc1cc(N[C@@H](C)[C@@H](Cc2ccc(Cl)cc2)c2cccc(Br)c2)nc(SC)n1,69.6
15,Cc1nc(N[C@@H](C)[C@@H](Cc2ccc(Cl)cc2)c2cccc(Br)c2)cc(N2CCCCC2)n1,28.9
16,CC(C)CCNc1cc(N[C@@H](C)[C@@H](Cc2ccc(Cl)cc2)c2cccc(Br)c2)ncn1,113
17,CCCCc1cc(N[C@@H](C)[C@@H](Cc2ccc(Cl)cc2)c2cccc(Br)c2)ncn1,73.8
18,C[C@H](Nc1cc(NCc2ccccc2)ncn1)[C@@H](Cc1ccc(Cl)cc1)c1cccc(Br)c1,195
19,C[C@H](Nc1cc(OC2CCCCC2)ncn1)[C@@H](Cc1ccc(Cl)cc1)c1cccc(Br)c1,95.3

row,Structure (SMILES),IC50 [nM]
1,C[C@H](Nc1cc(N2CCCCCC2)ncn1)[C@@H](Cc1ccc(Cl)cc1)c1cccc(Br)c1,94.4
2,C[C@H](Nc1cc(N2CCC(C(F)(F)F)CC2)ncn1)[C@@H](Cc1ccc(Cl)cc1)c1cccc(Br)c1,75
3,CSc1nc(N[C@@H](C)[C@@H](Cc2ccc(Cl)cc2)c2cccc(Br)c2)cc(N2CCCCC2)n1,109
4,Cc1nc(N[C@@H](C)[C@@H](Cc2ccc(Cl)cc2)c2cccc(Br)c2)cc(N(C)C)n1,130
5,CCCCCCNc1cc(N[C@@H](C)[C@@H](Cc2ccc(Cl)cc2)c2cccc(Br)c2)ncn1,342
6,Cc1nc(NCc2ccc(C(F)(F)F)cc2)cc(N[C@@H](C)[C@@H](Cc2ccc(Cl)cc2)c2cccc(Br)c2)n1,160
7,CSc1nc(NC2CCCCCC2)cc(N[C@@H](C)[C@@H](Cc2ccc(Cl)cc2)c2cccc(Br)c2)n1,33
8,CCC(CC)Nc1cc(N[C@@H](C)[C@@H](Cc2ccc(Cl)cc2)c2cccc(Br)c2)ncn1,93.6
9,CCCCOc1cc(N[C@@H](C)[C@@H](Cc2ccc(Cl)cc2)c2cccc(Br)c2)ncn1,76.6
10,CC[C@H](Nc1cc(NC2CCCCCC2)ncn1)[C@@H](Cc1ccc(Cl)cc1)c1cccc(Br)c1,636
11,C[C@H](Nc1cc(N2CCCC2)ncn1)[C@@H](Cc1ccc(Cl)cc1)c1cccc(Br)c1,116
12,C[C@H](Nc1cc(N2CCOCC2)ncn1)[C@@H](Cc1ccc(Cl)cc1)c1cccc(Br)c1,69.3
13,CCCNc1cc(N[C@@H](C)[C@@H](Cc2ccc(Cl)cc2)c2cccc(Br)c2)ncn1,48.1
14,Cc1nc(NC2CCCCC2)cc(N[C@@H](C)[C@@H](Cc2ccc(Cl)cc2)c2cccc(Br)c2)n1,22.1
15,C[C@H](Nc1cc(OCC2CCCCC2)ncn1)[C@@H](Cc1ccc(Cl)cc1)c1cccc(Br)c1,136
16,Clc1ccc(C[C@H](CNc2cc(N3CCCCC3)ncn2)c2cccc(Br)c2)cc1,71.1
17,Clc1ccc(C[C@H](CNc2cc(NC3CCCCCC3)ncn2)c2cccc(Br)c2)cc1,1540
18,CC[C@H](Nc1cc(N2CCCCC2)ncn1)[C@@H](Cc1ccc(Cl)cc1)c1cccc(Br)c1,285

# Target: Cannabinoid receptor 2 (Homo sapiens, UniProt P34972)
# Experiment: Displacement of [3H]WIN-55212-2 from human recombinant CB2 receptor expressed in CHOK1 cells by liquid scintillation spectrometry
# Format: cell-based, CHO-K1
# Procedure, shortened: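 Membranes from CHO K-1 cells transfected with human CB2, prepared as for brain tissue (TME buffer pH 7.4, 48,000g spin). About 10 µg membrane incubated with 3 nM [3H]WIN55,212-2 and graded ligand concentrations in TME with 0.5% fatty-acid-free BSA, 1 h at 30 °C. Filtered over PEI-soaked GF/B, washed five times ice-cold. IC50 from nonlinear regression, triplicate.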
# Chain of Cannabinoid receptor 2 (P34972 whole entry): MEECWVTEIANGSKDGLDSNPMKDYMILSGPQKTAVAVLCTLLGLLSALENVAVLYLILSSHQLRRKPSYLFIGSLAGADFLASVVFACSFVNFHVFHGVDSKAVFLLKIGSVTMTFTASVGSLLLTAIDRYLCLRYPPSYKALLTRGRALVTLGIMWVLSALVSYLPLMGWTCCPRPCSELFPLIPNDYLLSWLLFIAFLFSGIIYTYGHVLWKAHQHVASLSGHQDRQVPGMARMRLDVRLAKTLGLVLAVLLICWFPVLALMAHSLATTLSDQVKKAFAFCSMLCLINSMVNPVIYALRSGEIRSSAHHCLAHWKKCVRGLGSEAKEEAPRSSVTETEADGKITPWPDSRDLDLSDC
row,Structure (SMILES),IC50 [nM]
1,CCCCNc1cc(N[C@@H](C)[C@@H](Cc2ccc(Cl)cc2)c2cccc(Br)c2)ncn1,2960
